# Compounds with a hit are over-represented: about 5.4% of the library has one in this group of screens.
# T cruzi inh: blocks replication of Trypanosoma cruzi. T. cruzi beta-gal in NIH3T3, luminescence, 90 h. inhibition, % (no concentration beside the values). 300,000 compounds, 1.4% hits;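 active = mean inhibition across valid replicates above about 55%, limit read from the data; inconclusive = mean below that limit but half or more replicates reach it; inactive = mean below it, under half of replicates reach it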;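 note: signal also drops with host cell toxicity which is not excluded here; 0% = plate median of DMSO wells and 100% = zero luminescence signal; higher percent means less beta-gal luminescence so fewer parasites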
#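 Assay system: NIH/3T3 host cells with β-galactosidase reporter T. cruzi; input: 5,000 host fibroblasts per well; compound: single 50 nL compound addition per well in DMSO; timing: ≥90 h infection period, 3 h prior cell attachment; measured by: GalScreen β-gal luminescence, detergent lysis, 60 min; evaluation: percent inhibition of parasite-derived β-gal signal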
# SKKanGAS inh: blocks kanamycin growth of S. pyogenes SKKanGAS strain | BacTiter-Glo, 6 h | inhibition, % at 7.5 µM | 300,000 compounds, 1.3% hits | AID 1662;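 active = mean replicate score, as percent of positive control median, at least 50; inconclusive = mean below 50 but one replicate at or above 50; inactive = mean and every replicate below 50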;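 note: strain carries kanamycin resistance gene driven by streptokinase promoter and grows in 40 µg/ml kanamycin; loss of luminescence reflects streptokinase promoter inhibition or plain growth inhibition; 0% = median of DMSO wells and 100% = positive control at its reference dose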
# CSC inhib: blocks cancer stem cells; inhibition, % at 7.5 µM; 300,000 compounds, 1.1% hits; cancer stem cell-like cells viability, luminescence; in the data active = inhibition above about 75%; inconclusive = no clear call, values can overlap the other calls; tested in HMLE shEcad cells
# aSyn 5UTR inh: MLPCN primary screen, SNCA 5' untranslated region | alpha-synuclein 5'UTR reporter, inhibitor activity | inhibition, % (tested at 7.5 µM) | 300,000 compounds, 0.82% hits; in the data active = inhibition above about 60%; inconclusive = no clear call, values can overlap the other calls;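 note: H4 neuroglioblastoma cells stably carrying SNCA 5'UTR luciferase fusion; 0% = DMSO wells and 100% = positive control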
# Mdm2-MdmX inh: disrupts the human Mdm2-MdmX interaction | O15151+Q00987 | SaOS-2 split-luciferase Mdm2/MdmX complementation, luminescence | inhibition, % at 8 µM | 330,000 compounds, 3% hits | AID 485346;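 active = inhibition of at least 50% at 8 µM in the primary screen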
# Target sequence (O15151 whole entry, looked up): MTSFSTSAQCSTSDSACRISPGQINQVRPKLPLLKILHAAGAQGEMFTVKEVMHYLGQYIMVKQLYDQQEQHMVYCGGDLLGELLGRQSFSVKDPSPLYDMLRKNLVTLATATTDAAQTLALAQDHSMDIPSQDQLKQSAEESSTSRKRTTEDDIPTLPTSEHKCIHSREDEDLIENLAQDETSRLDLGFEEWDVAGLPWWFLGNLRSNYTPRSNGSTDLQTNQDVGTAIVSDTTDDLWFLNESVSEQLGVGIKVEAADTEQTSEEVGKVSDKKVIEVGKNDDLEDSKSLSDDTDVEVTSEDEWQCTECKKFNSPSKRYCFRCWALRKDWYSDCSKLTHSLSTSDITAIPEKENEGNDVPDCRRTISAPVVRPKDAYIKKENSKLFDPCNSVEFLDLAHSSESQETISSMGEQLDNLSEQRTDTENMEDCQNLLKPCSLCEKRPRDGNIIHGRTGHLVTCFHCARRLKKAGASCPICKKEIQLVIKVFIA
# Target sequence (Q00987 whole entry, looked up): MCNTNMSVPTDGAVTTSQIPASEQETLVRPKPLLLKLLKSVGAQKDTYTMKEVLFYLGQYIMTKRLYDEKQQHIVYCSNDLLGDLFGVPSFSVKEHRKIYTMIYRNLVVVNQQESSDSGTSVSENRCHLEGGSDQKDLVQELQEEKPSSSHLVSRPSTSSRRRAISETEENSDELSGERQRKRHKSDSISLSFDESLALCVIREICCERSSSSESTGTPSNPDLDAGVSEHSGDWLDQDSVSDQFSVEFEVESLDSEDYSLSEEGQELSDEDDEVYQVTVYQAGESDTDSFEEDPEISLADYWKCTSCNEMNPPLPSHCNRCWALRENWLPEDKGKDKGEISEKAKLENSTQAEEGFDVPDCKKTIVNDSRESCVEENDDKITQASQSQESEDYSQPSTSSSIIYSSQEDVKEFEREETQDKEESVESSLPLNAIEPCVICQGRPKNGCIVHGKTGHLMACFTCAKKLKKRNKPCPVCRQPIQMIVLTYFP
# Mdm2-MdmX conf: confirmation of human Mdm2/MdmX interaction inhibitors. shares compounds with Mdm2-MdmX inh. Mdm2-MdmX binding, luminescent assay. inhibition, % at 8 µM. 10,000 compounds, 55% hits; in the data active = inhibition above about 40%
# Full FLuc ctr: counter-screen for Mdm2/MdmX inhibitors: full-length luciferase; shares compounds with Mdm2-MdmX inh; SaOS-2 full-length luciferase counterscreen, luminescence; inhibition, % at 8 µM; 6,200 compounds, 77% hits;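 active = mean inhibition at 8 µM reaching about 37%, which flags the compound as non-specific, limit read from the data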;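 note: p53-null SaOS-2 cells with luciferase driven by a doxycycline-inducible promoter; compound on cells about two nights before reading with doxycycline added after day one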
# An asterisk follows results filed as active; ? = inconclusive; nt = not tested or not shown.
SMILES,T cruzi inh,SKKanGAS inh,CSC inhib,aSyn 5UTR inh,Mdm2-MdmX inh,Mdm2-MdmX conf,Full FLuc ctr
COC(=O)Cc1c(C)[nH]n(-c2cc(Cl)cc(Cl)c2)c1=O,-26.3,22.0,-11.3,9.1,-12.8,nt,nt
CC(=O)Nc1ccc(SCC(=O)c2cc(C)ccc2C)cc1,-0.7,-7.3,10.3,-3.7,-2.8,nt,nt
CCCCNC(=O)CSc1nc2ccc(Nc3nc(N4CCOCC4)nc(N4CCOCC4)n3)cc2s1,30.5,29.0,-4.0,2.6,-1.0,nt,nt
CC1CCN(CCc2nc3cc(NC(=O)COc4ccc(Cl)cc4)ccc3n2C)CC1,30.1,-1.4,1.5,28.8,57.3*,35.1,nt
CC1CC2(CCCC2)Nc2ccc(F)cc21 (stereo not given),-3.1,-2.9,-5.4,-1.1,0.0,nt,nt
Cc1ccc(-c2nc3c(c(=O)[nH]c(=O)n3Cc3ccccc3)n2C)s1,-10.1,8.3,-16.2,28.5,62.3*,5.8,nt
COc1ccc(-c2cc(-c3cccs3)c(C#N)c(SCC(=O)NCc3ccco3)n2)cc1,nt,nt,-7.9,nt,56.1*,70.1*,51.5*
O=C(NC1CCCc2c1cnn2-c1ccccc1F)c1ccccn1 (stereo not given),-12.1,1.1,48.7,52.8,86.2*,71.7*,28.6
COCCN(CCOC)Cc1cc(=O)oc2cc3c(cc12)CCC3,-6.2,-4.4,0.7,-4.3,2.4,nt,nt
Cc1cc(C)c(S(=O)(=O)c2cccc(Cl)c2)c(=O)[nH]1,0.4,-4.9,-1.3,8.3,8.5,nt,nt
CCC/C(=C1/c2ccccc2C(=O)N1c1ccccc1)c1ccc2[nH]ccc2c1,nt,nt,134.8*,nt,59.1*,52.4*,45.4*
NC(=O)c1sc2nc3c(c(-c4ccco4)c2c1N)CCCC3,2.3,-10.0,-7.4,12.5,61.2*,66.8*,36.5*
Cc1cccc(/C=N/NC(=O)Cn2nc(C)cc2C)n1,-2.3,-5.0,-27.6,11.7,-33.4,nt,nt
CC(=O)NC(c1ccco1)c1cc(Cl)c2ccccc2c1O (stereo not given),nt,nt,12.3,nt,-16.5,nt,nt
CCN1CCN(CCNC(=O)c2ccc3nc(-c4cccc(C)c4)c(-c4cccc(C)c4)nc3c2)CC1,47.7,8.9,-10.8,-23.3,100.2*,59.4*,16.3
CCCCC(=O)N1CC(=O)Nc2ccc(F)cc2C1c1ccccc1 (stereo not given),4.0,1.9,-9.0,-9.8,-21.3,nt,nt
O=C(CN1C(=O)NC2(CCCCCC2)C1=O)NCc1ccccc1,nt,nt,-20.3,nt,23.3,nt,nt
CCCn1c(C(C)Nc2nc(-c3ccc(Cl)c([N+](=O)[O-])c3)cs2)nc2cc(Cl)c(N3CCCCC3)cc21 (stereo not given),7.3,10.7,1.6,-2.8,61.4*,21.1,nt
OCCN1CCN(CC/C=C2/c3ccccc3Sc3ccc(Cl)cc32)CC1,nt,nt,14.1,nt,60.8*,23.9,nt
CCN(CC)c1ccc2c(c1)OC(N)=C(C#N)C2c1cccnc1 (stereo not given),10.5,4.2,8.8,75.3*,66.0*,59.7*,91.8*
CCOC(=O)N1CCN(c2nc(N(c3ccccc3)c3ccccc3)nc(-n3ccnc3)n2)CC1,49.0,43.0,29.1,12.6,36.8,nt,nt
CCOC(=O)c1c(CN2CCN(C)CC2)n(C)c2cc(Br)c(OC)cc12,39.9,1.1,41.6,-42.2,40.0,nt,nt
Cc1cc(SC#N)cc(C)c1NC(=O)CCl,-10.7,-4.1,30.0,-22.6,58.6*,49.1*,33.8
Cc1ccc(NC(=O)CN2CCN(C)CC2)cc1Br,24.4,2.8,nt,5.0,19.7,nt,nt
CCN(CC)c1ccc2nc3ccccc3[n+](CC)c2c1,52.6,33.0,25.7,58.8,53.5*,36.9,nt
SMILES,T cruzi inh,SKKanGAS inh,CSC inhib,aSyn 5UTR inh,Mdm2-MdmX inh,Mdm2-MdmX conf,Full FLuc ctr
CCOC(=O)c1c(-c2ccc(C)o2)csc1NC(=O)COC(=O)c1ccc(NC(N)=O)cc1,-1.0,67.9*,0.6,-5.3,69.4*,15.2,nt
CC(C)(O)C#Cc1ccc(C(=O)NCc2ccccc2F)cc1,-1.0,-2.5,-5.6,-66.1,-6.4,nt,nt
O=C(NC1(Cc2ccccc2)CCN(CCCc2ccccc2)C1=O)c1ccccc1 (stereo not given),nt,nt,-10.3,nt,63.9*,54.0*,40.0*
O=C(Nc1nc(-c2ccccc2)cs1)c1ccc(N2CCOCC2)c([N+](=O)[O-])c1,55.2*,18.7,45.2,-26.0,54.5*,52.0*,56.1*
CCn1cc([N+](=O)[O-])c(C(=O)N2N=C(c3ccc(Cl)c(Cl)c3)CC2c2ccccc2O)n1 (stereo not given),36.6,30.4,-1.8,-6.4,71.3*,41.9*,70.7*
O[C@@H](c1cc(C(F)(F)F)nc2c(C(F)(F)F)cccc12)[C@H]1CCCCN1,33.2,-2.2,36.8,5.2,99.2*,77.8*,46.6*
CCOC(=O)/C=c1\s/c(=C\c2ccc(C)cc2)c(=O)n1CC(=O)NCc1ccco1,1.7,-8.9,6.7,6.1,29.8,nt,nt
Cc1nn(CC(=O)Nc2ccc3c(c2)oc2ccccc23)c(=O)c2ccccc12,22.8,-8.4,nt,11.8,77.1*,14.5,nt
O=C(c1cn(Cc2ccccc2)nc1-c1ccccc1)N1CCN(c2ccccn2)CC1,nt,nt,42.2,nt,52.6*,50.0*,71.2*
Nc1nc(SCc2ccccc2Cl)nc2nc3c(cc12)CCCC3,2.3,0.3,0.8,-8.8,13.6,nt,nt
CCN(CC)S(=O)(=O)c1ccc(C)c(C)c1,7.3,2.3,-0.1,15.9,2.4,nt,nt
Cc1ccc(N(CC(=O)NC2CCCCC2)S(=O)(=O)c2cccs2)cc1,12.3,27.9,-5.6,4.6,66.1*,11.6,nt
CN(C)CCN(C(=O)/C=C/c1cccs1)c1nc2ccc(F)cc2s1,42.8,4.3,5.7,-41.6,58.6*,42.8*,56.1*
CCn1c(SCC(=O)N/N=C/c2ccc(C)s2)nc2ccccc21,-13.5,-9.8,58.5,-52.8,58.0*,61.0*,59.3*
Fc1cccc(Cc2noc(CN3CCOCC3)n2)c1,-10.2,-2.4,-11.3,-2.9,-16.9,nt,nt
CCn1cc([N+](=O)[O-])c(C(=O)N2N=C(c3ccc4ccccc4c3)CC2c2cc(Br)ccc2O)n1 (stereo not given),55.6*,39.9,-3.2,-15.7,98.8*,41.5*,38.6*
Cc1ccc(C(=O)CN2C(=O)NC3(CCc4ccccc43)C2=O)s1 (stereo not given),nt,nt,nt,nt,-20.6,nt,nt
